The text below walks through data of ChEMBL document CHEMBL5543124, “Lead Compound Development of SRC-3 Inhibitors with Improved Pharmacokinetic Properties and Anticancer Efficacy” (J Med Chem, 2024).

Calls of active or inactive are those of the source. The calls are words filed in the database; no cut-off is given here.

Series [1] in a line: Stability in CD-1 mouse plasma at 37.7 micromol/kg,ip administration measured after 22 hrs by LC-MS/MS analysis. In kind it is ADME, cell-free. The following applies: at 37.7 µmol/kg. An outline of the steps: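 Female CD-1 mice (n=3) dosed i.p. at 37.7 μmol/kg (equimolar across compounds). Blood (20 μL) drawn at 0.25, 5 and 22 h and processed to plasma. Drug levels quantified by LC-MS/MS.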

Series [2] addresses Nuclear receptor coactivator 3 (Homo sapiens) (UniProt Q9Y6Q9). Put plainly: Inhibition of recombinant His-tagged SRC-3 (unknown origin) expressed in baculovirus assessed as reduction in recruitment of p300 in ER complex at 0.15 uM incubated for 30 mins by pull-down based western blotting analysis. In outline: (§1)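 Purified baculovirus-expressed His-SRC-3-flag (0.1 μg) preincubated with compound or vehicle for 30 min on ice. Then 0.1 μg recombinant ERα and His-p300 plus ERE-containing DNA oligo and 1 μM 17β-estradiol added, 1 h on ice. ER complexes immunoprecipitated with anti-ERα antibody; SRC-3 and p300 detected by western blot.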
Background: A western blot detects proteins with antibodies after separation by electrophoresis.

The subject of series [3] is PANC-1. In words: Cytotoxicity against SiRNA mediated SRC-3.1 knockdown human PANC-1 cells assessed as inhibition of cell growth incubated for 72 hrs by MTT assay. The following applies: PANC-1, 72 h. In kind it is functional, cell-based. In outline:
(§2)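 PANC-1 cells with stable lentiviral shRNA knockdown of SRC-3 or control shRNA; SRC-3 levels checked by western blot. Cells treated with a dose series for 72 h and viability read by MTT.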
(Tetrazolium dyes change colour on reduction, which living cells bring about.)

Series [4] is described as follows: Cytotoxicity against human MPANC96 cells assessed as inhibition of cell growth incubated for 72 hrs by MTT assay. The following applies: MPANC96, 72 h. It is filed as functional, cell-based. In outline: (§3)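 Cells seeded and grown to 70–80% confluence, then exposed for 72 h to a titration series (0.2–1000 nM). Viability read by MTT relative to untreated cells, with 6 replicates per concentration. IC50 fitted with a Hill-slope model.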

Another series concerns BT-474. Put plainly: Cytotoxicity against human BT-474 cells assessed as inhibition of cell growth incubated for 72 hrs by MTT assay. The following applies: BT-474, 72 h. In kind it is functional, cell-based. In outline:
as §3

A further series deals with Mu-type opioid receptor (Homo sapiens, UniProt P35372). Put plainly: Antagonist activity at OPRM1 (unknown origin) by cAMP assay. In kind it is toxicity. An outline of the steps:
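Tested in a commercial off-target safety screening panel of 78 targets. Values reported as RC50, taken as IC50 except for agonist mode, where RC50 is EC50.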

Series [5] is described as follows: Half life in CD-1 mouse at 1 mg/kg,iv administration measured upto 48 hrs by LC-MS/MS analysis. In kind it is ADME, organism-based. The conditions noted are these: in vivo. An outline of the steps:
(§4)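 Single intravenous bolus in ICR male mice (n = 3, 6 weeks); dosing solution 0.5 mg/mL in 20% DMSO, 16% PEG, 4% dextrose in PBS. Tail-vein blood (10 μL) taken at 2, 5, 15, 30 min and 1, 2, 4, 8, 24, 48 h. Plasma quantified by LC-MS/MS against a 0.5–1000 ng/mL calibration; parameters from non-compartmental analysis.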

A further series concerns Prostate cancer organoid. In words: Antitumor activity against patient derived Prostate cancer PDX organoid assessed as reduction in organoid growth measured after 2 weeks. It is filed as functional, tissue-based. The following applies: Homo sapiens. In outline: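 Single cells from prostate cancer PDX tumors (collagenase I/III digest); 20000 cells embedded in collagen gel and cultured overnight, then treated or vehicle for 14 days with at least 5 wells per dose. Organoids imaged and counted on day 14; groups compared by Student t test.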

Series [6] is described as follows: AUC (0 to t) in CD-1 mouse at 1 mg/kg,iv administration measured upto 48 hrs by LC-MS/MS analysis. It is filed as ADME, organism-based. The following applies: in vivo. An outline of the steps: as §4
Series [7] can be described thus: Antitumor activity against human Panc-1-Luc cells orthotopically xenografted in SCID mouse assessed as reduction in tumor weight at 10 mg/kg,ip administration once daily for 63 days by weighing harvested tumors. The conditions noted are these: time 63 day. A general note: In xenograft studies the graft and the host belong to different species.
In series [8] the target is Nuclear receptor coactivator 3 (Homo sapiens) (UniProt Q9Y6Q9). In words: Inhibition of recombinant His-tagged SRC-3 (unknown origin) expressed in baculovirus assessed as reduction in recruitment of SRC-3 in ER complex at 0.15 uM incubated for 30 mins by pull-down based western blotting analysis. An outline of the steps: as §1
Series [9] is described as follows: Drug concentration in CD-1 mouse plasma at 37.7 micromol/kg,ip administration measured after 22 hrs by LC-MS/MS analysis. It is filed as ADME, cell-free. The conditions noted are these: dose 37.7 µmol/kg. In outline:
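Female CD-1 mice (n = 3) dosed ip at 37.7 μmol/kg. Blood (20 μL) taken at 0.25, 5 and 22 h, processed to plasma, and drug quantified by LC-MS/MS.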

Series [10] relates to PANC-1. In words: Cytotoxicity against […] SRC-3.2 knockdown human PANC-1 cells assessed as inhibition of cell growth incubated for 72 hrs by MTT assay. The conditions noted are these: PANC-1, 72 h. It is filed as functional, cell-based. An outline of the steps:
as §2

Series [11] in a line: Oral bioavailability in CD-1 mouse at 10 mg/kg administration measured upto 48 hrs by LC-MS/MS analysis. It is filed as ADME, organism-based. The following applies: in vivo.

Nuclear receptor coactivator 3 (Homo sapiens), sequence (Q9Y6Q9 2-1424 limits assumed): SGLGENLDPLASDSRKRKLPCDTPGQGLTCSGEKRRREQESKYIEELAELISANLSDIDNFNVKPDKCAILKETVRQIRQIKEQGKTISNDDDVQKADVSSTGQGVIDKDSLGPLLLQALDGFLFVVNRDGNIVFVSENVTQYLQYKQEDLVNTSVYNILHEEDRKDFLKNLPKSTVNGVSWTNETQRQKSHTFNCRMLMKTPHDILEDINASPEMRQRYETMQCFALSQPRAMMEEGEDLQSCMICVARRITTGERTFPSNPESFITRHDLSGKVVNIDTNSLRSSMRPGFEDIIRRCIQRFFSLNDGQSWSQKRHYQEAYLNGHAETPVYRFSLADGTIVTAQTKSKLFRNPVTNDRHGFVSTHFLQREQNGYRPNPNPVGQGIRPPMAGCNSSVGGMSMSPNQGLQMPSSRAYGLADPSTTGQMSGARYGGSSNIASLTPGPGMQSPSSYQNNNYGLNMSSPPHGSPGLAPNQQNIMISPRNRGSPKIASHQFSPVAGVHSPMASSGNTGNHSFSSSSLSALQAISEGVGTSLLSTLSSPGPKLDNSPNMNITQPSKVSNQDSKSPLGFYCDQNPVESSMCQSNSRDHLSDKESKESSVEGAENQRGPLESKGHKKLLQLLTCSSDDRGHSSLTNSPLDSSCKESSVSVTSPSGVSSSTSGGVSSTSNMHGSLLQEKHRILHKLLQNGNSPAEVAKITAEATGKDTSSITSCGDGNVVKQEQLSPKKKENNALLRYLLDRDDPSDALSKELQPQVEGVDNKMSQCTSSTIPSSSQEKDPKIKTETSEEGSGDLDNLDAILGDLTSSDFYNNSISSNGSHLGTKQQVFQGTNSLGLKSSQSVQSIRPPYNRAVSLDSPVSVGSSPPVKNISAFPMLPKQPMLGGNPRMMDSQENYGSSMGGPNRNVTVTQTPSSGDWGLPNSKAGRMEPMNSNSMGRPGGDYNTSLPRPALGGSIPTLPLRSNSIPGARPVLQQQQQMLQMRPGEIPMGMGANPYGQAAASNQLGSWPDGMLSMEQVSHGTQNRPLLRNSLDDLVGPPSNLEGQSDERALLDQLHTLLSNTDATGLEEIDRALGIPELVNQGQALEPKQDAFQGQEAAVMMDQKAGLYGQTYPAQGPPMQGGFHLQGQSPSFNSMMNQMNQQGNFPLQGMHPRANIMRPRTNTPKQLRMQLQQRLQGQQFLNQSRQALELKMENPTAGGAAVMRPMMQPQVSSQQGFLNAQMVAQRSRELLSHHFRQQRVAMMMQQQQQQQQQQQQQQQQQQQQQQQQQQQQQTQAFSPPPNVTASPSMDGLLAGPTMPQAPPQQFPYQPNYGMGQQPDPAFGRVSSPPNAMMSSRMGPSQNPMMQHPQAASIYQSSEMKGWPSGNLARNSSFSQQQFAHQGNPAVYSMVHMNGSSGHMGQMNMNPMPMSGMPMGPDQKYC
Mu-type opioid receptor, sequence (P35372 whole entry): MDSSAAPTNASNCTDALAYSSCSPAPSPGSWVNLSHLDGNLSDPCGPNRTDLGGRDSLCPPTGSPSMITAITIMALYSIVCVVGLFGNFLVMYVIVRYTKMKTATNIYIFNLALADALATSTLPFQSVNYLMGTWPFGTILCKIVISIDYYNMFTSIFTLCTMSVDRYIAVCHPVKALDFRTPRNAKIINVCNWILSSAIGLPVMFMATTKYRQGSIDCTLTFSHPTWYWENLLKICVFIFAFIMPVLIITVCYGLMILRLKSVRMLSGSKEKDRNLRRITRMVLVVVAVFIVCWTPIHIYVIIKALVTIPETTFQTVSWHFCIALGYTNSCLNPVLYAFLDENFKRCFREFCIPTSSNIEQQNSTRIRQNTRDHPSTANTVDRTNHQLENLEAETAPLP

By IC50 is commonly meant the concentration that gives 50% inhibition. Turning to `C/C(=N\N=c1/[nH]c2cc(F)c(F)cc2n1C)c1ccc(F)cn1`, the Stability result in series [1] is “Stable”. Also, the inhibition result in series [2] and in series [8] was “Active” throughout. Also, the 50% inhibitory concentration (IC50) turned out to be 147 nM with PANC-1 [3]; 28 nM in [4]; 0.8 nM in the series with BT-474; 3100 nM against Mu-type opioid receptor; 119 nM in the series on PANC-1 [10]. Also, the t1/2 in series [5] came out at 22.5 h. For the same compound, in the series on Prostate cancer organoid, the result was Active. The AUCt in [6] worked out at 737 ng·h/mL. Also, in series [7], the Activity is recorded as 0.22 g. The compound also registered a concentration at 22 h in [9] of 47 nM. The compound also returned a F in [11] of 24.6%.
